Assay results: ChEMBL document CHEMBL4261600 (Eur J Med Chem, 2018)
Active and inactive are the calls of the source.

Key:
[1] = system: Ramos; test: Antiproliferative activity against human Ramos cells after 72 hrs by Celltiter-Glo assay; type: functional
In short: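 Cells seeded at 3000/well in 96-well plates, exposed to serially diluted compound for 72 h at 37 °C, 5% CO2. Viability read by CellTiter-Glo luminescence and normalized to DMSO control. GI50 derived from curve fit, mean of three independent measurements. Culture media: DMEM/10% FBS for adherent lines; IMDM for MV4-11 and MEC-1/2; RPMI 1640 for suspension lines and CHL.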

[2] = molecular target: Cyclin-dependent kinase 9 (Homo sapiens, UniProt P50750); test: Inhibition of CDK9 in human MV4-11 cells assessed as decrease in phosphorylation at Thr 186 residues up to 3 uM after 2 hrs by immunoblotting analysis; type: cell-based
[3] = AUC (0 to infinity) in Sprague-Dawley rat at 3 mg/kg, iv by LC-MS/MS analysis; type: ADME, organism-based; design: dose 3 mg/kg, time infinity, route intravenous; conditions: in vivo
In short: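 Non-compartmental PK. Male SD rats 190-210 g, mice and beagle dogs acclimatized one week, fasted 12 h with water, split into iv and po groups (mice 48, rats 6, dogs 6). iv 3/3/2 mg/kg (mice/rats/dogs); po 10/20/10 mg/kg; vehicle DMSO in 5% glucose water. Blood at 2 or 5 to 720 min; plasma protein-precipitated with methanol, caffeine internal standard, LC-MS/MS.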

[4] = MRT (0 to infinity) in Sprague-Dawley rat at 3 mg/kg, iv by LC-MS/MS analysis; type: ADME, organism-based; conditions: in vivo
[5] = molecular target: Atypical kinase COQ8A, mitochondrial (Homo sapiens) (UniProt Q8NI60); test: Binding affinity to wild-type human […] length ADCK3 (M280 to Q647 residues) expressed in bacterial expression system assessed as remaining unbound target protein level at 1000 nM by Kinomescan method relative to control
In short: (§1)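 Single-point competition binding screen across a panel of 468 kinases and mutants, with the inhibitor at 1 μM. Binding is read out as percent of a DMSO control, and targets below 1 percent control were classed as strong binders.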

[6] = molecular target: Calcium/calmodulin-dependent protein kinase type 1G (Homo sapiens) (UniProt Q96NX5); test: Binding affinity to wild-type human partial length CAMK1G (M1 to A342 residues) expressed in bacterial expression system assessed as remaining unbound target protein level at 1000 nM by Kinomescan method relative to control
In short: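 KINOMEscan competition binding profile across a panel of 468 kinases and mutants, with the inhibitor tested at a single concentration of 1 μM. Binding is reported as percent of control, meaning signal relative to a DMSO control.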

[7] = molecular target: Cyclin-dependent kinase 11A (Homo sapiens) (UniProt Q9UQ88); test: Binding affinity to wild-type human partial length CDC2L2 (D391 to K730 residues) expressed in bacterial expression system assessed as remaining unbound target protein level at 1000 nM by Kinomescan method relative to control
In short: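 Profiled in a KINOMEscan binding panel with the inhibitor at a single concentration of 1 μM. Binding to each kinase was read out as percent of control, relative to a DMSO control. Strong binders were defined as those with a percent control value below 1.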

[8] = molecular target: Serine/threonine-protein kinase Chk2 (Homo sapiens) (UniProt O96017); test: Binding affinity to wild-type human partial length CHEK2 (S253 to E574 residues) expressed in bacterial expression system assessed as remaining unbound target protein level at 1000 nM by Kinomescan method relative to control
[9] = system: Fibroblast growth factor receptor 3 (Homo sapiens), P22607 [G697C]; test: Binding affinity to human partial length FGFR3 G697C mutant (R442 to S771 residues) expressed in bacterial expression system assessed as remaining unbound target protein level at 1000 nM by Kinomescan method relative to control
In short: (§2)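 KINOMEscan competition-binding profiling across the panel of 468 kinases and mutants, with inhibitor tested at 1 μM. Binding is expressed as percent of control, with DMSO as the reference control.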

[10] = system: Receptor-type tyrosine-protein kinase FLT3 (Homo sapiens), P36888 [UNDEFINED MUTATION]; test: Binding affinity to human partial length FLT3 ITD/D835V double mutant expressed in bacterial expression system assessed as remaining unbound target protein level at 1000 nM by Kinomescan method relative to control; in short: as §2
[11] = system: Mast/stem cell growth factor receptor Kit (Homo sapiens), P10721 [L576P]; test: Binding affinity to human partial length KIT L576P mutant (Y545 to D952 residues) expressed in bacterial expression system assessed as remaining unbound target protein level at 1000 nM by Kinomescan method relative to control; in short: as §2
[12] = molecular target: Dual specificity mitogen-activated protein kinase kinase 1 (Homo sapiens) (UniProt Q02750); test: Binding affinity to wild-type human full length MEK1 (M1 to V393 residues) expressed in mammalian expression system assessed as remaining unbound target protein level at 1000 nM by Kinomescan method relative to control; in short: as §1
[13] = molecular target: Dual specificity mitogen-activated protein kinase kinase 6 (Homo sapiens) (UniProt P52564); test: Binding affinity to wild-type human partial length MEK6 (K36 to D334 residues) expressed in bacterial expression system assessed as remaining unbound target protein level at 1000 nM by Kinomescan method relative to control
In short: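 KINOMEscan binding panel of 468 kinases/mutants. Inhibitor was tested at a single concentration of 1 μM. Binding is reported as percent of control, defined relative to a DMSO control.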

[14] = molecular target: Myosin light chain kinase (Homo sapiens) (UniProt Q32MK0); test: Binding affinity to wild-type human partial length MLCK (D488 to K800 residues) expressed in bacterial expression system assessed as remaining unbound target protein level at 1000 nM by Kinomescan method relative to control
[15] = molecular target: cAMP-dependent protein kinase catalytic subunit PRKX (Homo sapiens) (UniProt P51817); test: Binding affinity to wild-type human partial length PRKX (M1 to F358 residues) expressed in bacterial expression system assessed as remaining unbound target protein level at 1000 nM by Kinomescan method relative to control
[16] = molecular target: SNF-related serine/threonine-protein kinase (Homo sapiens) (UniProt Q9NRH2); test: Binding affinity to wild-type human partial length SNRK (M1 to E339 residues) expressed in mammalian expression system assessed as remaining unbound target protein level at 1000 nM by Kinomescan method relative to control
[17] = molecular target: High affinity nerve growth factor receptor (Homo sapiens) (UniProt P04629); test: Binding affinity to wild-type human partial length TRKA (G475 to G790 residues) expressed in mammalian expression system assessed as remaining unbound target protein level at 1000 nM by Kinomescan method relative to control
[18] = molecular target: Phosphatidylinositol 3-kinase catalytic subunit type 3 (Homo sapiens) (UniProt Q8NEB9); test: Binding affinity to wild-type human partial length VPS34 (S282 to H879 residues) expressed in mammalian expression system assessed as remaining unbound target protein level at 1000 nM by Kinomescan method relative to control
[19] = organism: Homo sapiens; test: Selectivity ratio of IC50 for recombinant GST-tagged human full length CDK14/cyclin Y (2 to end residues) to IC50 for recombinant full length His-tagged human CDK9/CyclinT1

SNF-related serine/threonine-protein kinase (Homo sapiens), sequence (Q9NRH2 whole entry, the tested form may be a part): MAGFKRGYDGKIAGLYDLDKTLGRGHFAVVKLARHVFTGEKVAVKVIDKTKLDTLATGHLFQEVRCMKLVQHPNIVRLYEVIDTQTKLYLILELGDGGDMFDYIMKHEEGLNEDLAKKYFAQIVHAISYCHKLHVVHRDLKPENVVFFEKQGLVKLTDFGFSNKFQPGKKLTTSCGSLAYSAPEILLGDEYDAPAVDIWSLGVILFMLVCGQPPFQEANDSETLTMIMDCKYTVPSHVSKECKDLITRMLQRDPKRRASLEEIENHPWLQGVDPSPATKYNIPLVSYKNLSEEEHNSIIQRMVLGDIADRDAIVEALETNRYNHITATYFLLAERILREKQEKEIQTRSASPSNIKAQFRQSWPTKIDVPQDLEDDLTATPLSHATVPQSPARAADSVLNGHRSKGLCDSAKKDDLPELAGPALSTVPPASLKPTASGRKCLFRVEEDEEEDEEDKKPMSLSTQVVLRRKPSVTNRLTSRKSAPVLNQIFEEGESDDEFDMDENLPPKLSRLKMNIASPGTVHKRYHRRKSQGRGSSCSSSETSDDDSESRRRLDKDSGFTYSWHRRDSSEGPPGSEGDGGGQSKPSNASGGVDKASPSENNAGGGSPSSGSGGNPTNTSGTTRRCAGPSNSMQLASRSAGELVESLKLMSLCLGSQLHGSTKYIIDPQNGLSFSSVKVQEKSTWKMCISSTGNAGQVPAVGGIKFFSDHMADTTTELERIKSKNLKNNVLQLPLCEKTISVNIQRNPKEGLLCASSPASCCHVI
Atypical kinase COQ8A, mitochondrial (Homo sapiens), sequence (Q8NI60 163-647 limits assumed): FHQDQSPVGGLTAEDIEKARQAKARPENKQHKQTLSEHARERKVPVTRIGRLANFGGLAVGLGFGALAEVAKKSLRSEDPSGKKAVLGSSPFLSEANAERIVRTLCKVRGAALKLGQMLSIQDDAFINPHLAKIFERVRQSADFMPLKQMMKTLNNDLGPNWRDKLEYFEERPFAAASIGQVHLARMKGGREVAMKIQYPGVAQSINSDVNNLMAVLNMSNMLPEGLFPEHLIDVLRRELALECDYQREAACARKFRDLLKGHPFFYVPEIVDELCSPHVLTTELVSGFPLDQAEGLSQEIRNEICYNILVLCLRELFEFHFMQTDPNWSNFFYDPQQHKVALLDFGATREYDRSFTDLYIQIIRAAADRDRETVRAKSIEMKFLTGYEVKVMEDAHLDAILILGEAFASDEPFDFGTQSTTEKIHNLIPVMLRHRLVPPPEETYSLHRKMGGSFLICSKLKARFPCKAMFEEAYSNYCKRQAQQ
Serine/threonine-protein kinase Chk2 (Homo sapiens), sequence (O96017 whole entry, the tested form may be a part): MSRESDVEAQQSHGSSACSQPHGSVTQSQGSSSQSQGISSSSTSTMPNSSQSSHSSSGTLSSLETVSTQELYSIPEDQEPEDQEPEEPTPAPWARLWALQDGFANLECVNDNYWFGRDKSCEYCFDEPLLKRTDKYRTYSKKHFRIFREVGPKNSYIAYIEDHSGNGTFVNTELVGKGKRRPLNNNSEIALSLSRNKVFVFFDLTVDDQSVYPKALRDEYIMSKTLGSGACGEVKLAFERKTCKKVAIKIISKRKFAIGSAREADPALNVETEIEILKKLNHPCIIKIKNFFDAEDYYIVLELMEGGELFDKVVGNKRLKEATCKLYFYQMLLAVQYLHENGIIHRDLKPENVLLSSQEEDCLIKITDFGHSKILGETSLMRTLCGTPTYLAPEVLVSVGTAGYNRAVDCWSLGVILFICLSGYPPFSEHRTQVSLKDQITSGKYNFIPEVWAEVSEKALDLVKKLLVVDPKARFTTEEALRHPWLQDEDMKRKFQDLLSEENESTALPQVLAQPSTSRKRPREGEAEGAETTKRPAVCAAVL
Cyclin-dependent kinase 11A (Homo sapiens), sequence (Q9UQ88 whole entry, the tested form may be a part): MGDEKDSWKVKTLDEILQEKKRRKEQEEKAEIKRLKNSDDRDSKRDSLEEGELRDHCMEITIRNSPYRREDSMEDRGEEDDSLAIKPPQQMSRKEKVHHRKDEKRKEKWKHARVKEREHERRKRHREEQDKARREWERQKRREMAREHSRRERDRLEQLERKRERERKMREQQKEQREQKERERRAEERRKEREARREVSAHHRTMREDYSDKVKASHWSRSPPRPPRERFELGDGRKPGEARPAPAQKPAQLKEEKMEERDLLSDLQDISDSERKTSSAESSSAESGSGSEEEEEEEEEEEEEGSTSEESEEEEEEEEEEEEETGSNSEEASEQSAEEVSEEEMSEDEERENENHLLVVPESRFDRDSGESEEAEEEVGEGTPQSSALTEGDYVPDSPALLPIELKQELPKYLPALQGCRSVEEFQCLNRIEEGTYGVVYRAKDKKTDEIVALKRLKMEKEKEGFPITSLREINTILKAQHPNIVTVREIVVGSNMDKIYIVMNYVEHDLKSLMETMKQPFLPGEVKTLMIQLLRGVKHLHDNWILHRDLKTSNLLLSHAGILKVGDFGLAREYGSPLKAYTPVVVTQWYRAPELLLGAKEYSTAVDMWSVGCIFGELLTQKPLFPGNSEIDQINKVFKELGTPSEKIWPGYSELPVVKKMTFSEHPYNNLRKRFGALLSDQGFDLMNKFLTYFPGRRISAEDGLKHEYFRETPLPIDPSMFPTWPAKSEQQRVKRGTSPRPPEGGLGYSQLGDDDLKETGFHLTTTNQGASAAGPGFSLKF
cAMP-dependent protein kinase catalytic subunit PRKX (Homo sapiens), sequence (P51817 whole entry, the tested form may be a part): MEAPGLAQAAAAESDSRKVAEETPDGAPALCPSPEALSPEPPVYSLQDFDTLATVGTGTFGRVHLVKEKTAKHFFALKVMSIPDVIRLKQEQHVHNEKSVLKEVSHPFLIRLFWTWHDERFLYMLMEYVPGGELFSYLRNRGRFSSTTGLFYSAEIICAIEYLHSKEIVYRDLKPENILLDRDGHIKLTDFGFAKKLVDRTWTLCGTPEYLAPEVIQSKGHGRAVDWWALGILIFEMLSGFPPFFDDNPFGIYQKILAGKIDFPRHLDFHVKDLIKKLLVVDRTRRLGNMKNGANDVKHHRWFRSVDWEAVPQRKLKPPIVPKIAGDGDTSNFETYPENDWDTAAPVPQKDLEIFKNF
Phosphatidylinositol 3-kinase catalytic subunit type 3 (Homo sapiens), sequence (Q8NEB9 whole entry, the tested form may be a part): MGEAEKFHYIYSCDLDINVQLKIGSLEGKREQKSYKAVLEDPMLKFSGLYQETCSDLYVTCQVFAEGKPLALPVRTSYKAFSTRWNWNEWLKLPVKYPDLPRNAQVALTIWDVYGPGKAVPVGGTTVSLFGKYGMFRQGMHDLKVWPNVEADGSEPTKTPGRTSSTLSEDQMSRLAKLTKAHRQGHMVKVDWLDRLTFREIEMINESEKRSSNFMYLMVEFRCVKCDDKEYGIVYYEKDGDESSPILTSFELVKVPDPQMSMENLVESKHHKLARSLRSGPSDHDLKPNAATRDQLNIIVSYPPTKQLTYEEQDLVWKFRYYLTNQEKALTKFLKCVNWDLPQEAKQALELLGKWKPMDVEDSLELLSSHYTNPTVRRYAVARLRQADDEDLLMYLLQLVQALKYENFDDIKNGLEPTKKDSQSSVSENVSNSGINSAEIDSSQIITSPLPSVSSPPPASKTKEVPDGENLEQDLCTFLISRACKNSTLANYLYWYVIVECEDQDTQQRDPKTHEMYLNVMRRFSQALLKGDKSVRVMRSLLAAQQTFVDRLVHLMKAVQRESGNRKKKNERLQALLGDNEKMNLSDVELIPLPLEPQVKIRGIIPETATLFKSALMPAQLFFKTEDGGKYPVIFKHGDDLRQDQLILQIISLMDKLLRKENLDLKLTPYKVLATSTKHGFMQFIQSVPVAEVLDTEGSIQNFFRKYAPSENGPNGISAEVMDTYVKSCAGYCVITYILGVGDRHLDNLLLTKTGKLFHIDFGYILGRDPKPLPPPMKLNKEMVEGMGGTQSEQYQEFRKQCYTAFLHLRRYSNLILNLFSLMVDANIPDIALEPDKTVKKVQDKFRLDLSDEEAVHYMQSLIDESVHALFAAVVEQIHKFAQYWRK
High affinity nerve growth factor receptor (Homo sapiens), sequence (P04629 33-796 limits assumed): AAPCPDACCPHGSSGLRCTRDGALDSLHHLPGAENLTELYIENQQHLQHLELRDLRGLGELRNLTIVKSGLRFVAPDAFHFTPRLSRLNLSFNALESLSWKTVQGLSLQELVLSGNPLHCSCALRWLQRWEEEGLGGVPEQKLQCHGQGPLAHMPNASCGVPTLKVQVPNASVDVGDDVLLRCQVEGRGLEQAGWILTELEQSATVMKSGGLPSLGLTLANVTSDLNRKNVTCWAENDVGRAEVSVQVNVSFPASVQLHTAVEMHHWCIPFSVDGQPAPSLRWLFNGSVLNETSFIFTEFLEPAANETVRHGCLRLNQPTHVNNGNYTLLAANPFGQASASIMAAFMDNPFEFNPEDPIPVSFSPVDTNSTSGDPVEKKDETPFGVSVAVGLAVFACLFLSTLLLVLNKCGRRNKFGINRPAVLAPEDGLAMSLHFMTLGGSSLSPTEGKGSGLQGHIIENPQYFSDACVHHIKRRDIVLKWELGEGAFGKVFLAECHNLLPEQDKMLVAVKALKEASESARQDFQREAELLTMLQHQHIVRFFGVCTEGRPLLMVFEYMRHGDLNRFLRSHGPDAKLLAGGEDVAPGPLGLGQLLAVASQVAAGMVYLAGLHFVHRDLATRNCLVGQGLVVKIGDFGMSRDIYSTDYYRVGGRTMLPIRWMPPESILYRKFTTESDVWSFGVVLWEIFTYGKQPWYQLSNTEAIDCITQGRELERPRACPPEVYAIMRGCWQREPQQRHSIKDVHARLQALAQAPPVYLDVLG
Cyclin-dependent kinase 9, sequence (P50750 whole entry): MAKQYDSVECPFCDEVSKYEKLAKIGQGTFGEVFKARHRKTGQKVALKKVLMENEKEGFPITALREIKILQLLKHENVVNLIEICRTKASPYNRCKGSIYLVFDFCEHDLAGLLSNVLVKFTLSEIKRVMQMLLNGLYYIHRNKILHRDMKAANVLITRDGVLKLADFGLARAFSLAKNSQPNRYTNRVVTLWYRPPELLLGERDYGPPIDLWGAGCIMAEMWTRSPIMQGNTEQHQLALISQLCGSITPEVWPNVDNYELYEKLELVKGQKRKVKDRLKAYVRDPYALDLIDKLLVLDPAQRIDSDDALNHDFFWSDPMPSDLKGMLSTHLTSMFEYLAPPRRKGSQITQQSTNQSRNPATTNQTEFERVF

SMILES: COCCN[C@H]1CC[C@H](Nc2cc(-c3csc(NCC4(C#N)CCOCC4)n3)c(Cl)cn2)CC1
- GI50 [1]: 0.013 µM
- inhibition [2]: inactive
- AUC(0-inf) [3]: 662 ng·h/mL
- MRT inf [4]: 6.33 h
- Activity [5]: 88%
- Activity [6]: 94%
- Activity [7]: 90%
- Activity [8]: 90%
- Activity [9]: 60%
- Activity [10]: 65%
- Activity [11]: 90%
- Activity [12]: 100%
- Activity [13]: 68%
- Activity [14]: 100%
- Activity [15]: 91%
- Activity [16]: 100%
- Activity [17]: 71%
- Activity [18]: 95%
- Ratio IC50 [19]: > 1000
